Assay outcomes (PubChem)
Most compounds without a hit are left out; they make up all but 1.8% or so of the library.
CHRM4 agonist: agonists of human muscarinic M4 receptor (CHRM4). CHO-K1 hM4/Gqi5, Fluo-8 calcium fluorescence; vehicle 0%, full acetylcholine response 100%. activation, % at 3 µM. 360,000 compounds, 0.14% hits;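 active means activation above the run mean over all test wells plus 3 SD, cut at about 32% in these data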;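 further: peak over basal fluorescence ratio per well then scaled between controls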
Target sequence (P08173 whole entry, looked up): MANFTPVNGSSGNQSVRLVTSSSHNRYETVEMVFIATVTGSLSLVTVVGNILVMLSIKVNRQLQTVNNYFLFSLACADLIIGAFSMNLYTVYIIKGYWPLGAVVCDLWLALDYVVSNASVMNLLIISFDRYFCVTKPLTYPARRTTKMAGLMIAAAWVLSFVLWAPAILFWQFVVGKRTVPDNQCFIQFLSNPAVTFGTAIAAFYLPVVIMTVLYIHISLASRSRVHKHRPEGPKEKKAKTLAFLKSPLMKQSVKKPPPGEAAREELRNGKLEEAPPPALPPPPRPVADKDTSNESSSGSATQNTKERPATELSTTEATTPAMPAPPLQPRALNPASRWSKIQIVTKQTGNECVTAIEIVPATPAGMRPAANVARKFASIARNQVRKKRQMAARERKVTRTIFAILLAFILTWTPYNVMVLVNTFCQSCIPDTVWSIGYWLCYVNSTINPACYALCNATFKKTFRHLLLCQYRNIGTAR
M4 PAM: positive allosteric modulators of human muscarinic M4 receptor; P08173; CHO-K1 hM4/Gqi5, Fluo-8 calcium fluorescence, ACh EC20; 0% = ACh EC20, 100% = maximal ACh; activation, % at 3 µM; 360,000 compounds, 0.4% hits; AID 624126;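 active means activation above its plate's cutoff, the mean activation of sample wells plus 3 SD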
M4 antag: blocks acetylcholine activation of human M4 receptor; P08173; CHO-hM4 cells, ACh EC80, Fluo-8 calcium fluorescence; inhibition, % at 3 µM; 360,000 compounds, 0.73% hits;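 active means inhibition above its plate's cutoff, the mean inhibition of sample wells plus 3 SD, cut at about 27% in these data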
M5 antag: CHRM5 antagonism in calcium assay. P08912. CHO-hM5 cells, Fluo-8 calcium fluorescence, ACh EC80. inhibition, % at 3 µM. 360,000 compounds, 0.59% hits. AID 624040;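 active means inhibition above a per-plate cutoff, the mean of that plate's test compounds plus 3 SD, cut at about 27% in these data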
M5 ag: CHRM5 agonism in calcium assay | AID 624037 | P08912 | 360,000 compounds, 0.19% hits | activation, % at 3 µM | CHO-K1 hM5 cells, Fluo-8 calcium fluorescence; 0% DMSO wells, 100% maximal acetylcholine response;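 active means activation above the run's mean over test compounds plus 3 SD, cut at about 23% in these data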;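 further: signal is peak over basal fluorescence ratio across the kinetic read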
M5 PAM: potentiates acetylcholine response at human M5 receptor; P08912; CHO-K1 hM5, Fluo-8 calcium, ACh EC20 PAM; 0% = ACh EC20, 100% = ACh EC100; activation, % at 3 µM; 360,000 compounds, 0.3% hits; AID 624038;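 active means activation above the run cutoff, the mean activation of all test compounds plus 3 SD, cut at about 18% in these data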
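Assay system – human M5 receptor in CHO-K1 cells · Read-out – % activation, ACh-normalized · Technique – Fluo-8 calcium fluorescence · Dosing – single-point, 3 µM nominal · Incubation – Fluo-8 loading 80 min at 37 °C plus 30 min room temperature · Repeats – singlicate, one well per test compound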
Numbers stand for hits; n = inactive; x = no result shown.

SMILES	CHRM4 agonist	M4 PAM	M4 antag	M5 antag	M5 ag	M5 PAM
CCCCNC(=O)c1ccccc1SCC(=O)NC1CCCCCCC1	n	n	n	n	n	n
CN1CCN(CC#CCC(O)(c2ccccc2)C2CCCC2)CC1 (centres undefined)	n	n	n	n	n	n
Cc1ccccc1OCC(=O)NCC(=O)N/N=C/c1ccc(Br)o1	n	n	n	n	n	20
CN(C)CCC(=O)N1c2ccccc2Sc2ccc(C(F)(F)F)cc21	n	n	98.8	100.2	n	n
O=C(CC1C(=O)NCCN1CC1CCCCC1)NCc1ccc(F)cc1F (centres undefined)	n	n	n	n	n	n
COc1ccc(C(=O)NNC(=S)NC(=O)c2ccc(F)cc2)cc1Br	93.4	n	n	n	67.6	n
CSc1ccc(/C=c2\s/c(=C\C(=O)C(C)(C)C)n(CC(=O)NCCC3=CCCCC3)c2=O)cc1	n	n	n	n	n	n
COc1ccc(C=NNC(=O)c2ccccc2OCc2ccc(F)cc2)c(OC)c1	n	n	n	n	n	n
CC1CN(C)C(C)c2c1oc1ccc(N)cc21 (centres undefined)	n	n	n	n	n	20
CC1CC2(CCCCC2)N2C(=O)C(=O)c3cccc1c32 (centres undefined)	n	n	n	n	62.7	n
CN1[C@@H]2CC(OC(=O)[C@H](CO)c3ccccc3)C[C@H]1[C@@H]1O[C@@H]12 (some centres undefined)	n	n	100.0	x	x	x
O=C(/C(N=Nc1cccc([N+](=O)[O-])c1)=C(/O)c1ccc(Br)cc1)C(F)(F)F	n	n	37	n	n	n
C/C(=N/NC(=O)C1CC1(c1ccccc1)c1ccccc1)c1ccco1 (centres undefined)	n	n	n	n	n	n
CN(C)S(=O)(=O)c1ccc(-c2csc(N/N=C/c3ccc(O)cc3)n2)cc1	n	n	29	n	n	n
Cc1ccc(OCCOC(=O)c2cccc(S(=O)(=O)N3CC(C)OC(C)C3)c2)cc1 (centres undefined)	n	n	n	n	n	n
CC(=O)O[C@]1(C(C)=O)CCC2C3C=C(C)C4=CC(=O)CC[C@]4(C)C3CC[C@@]21C (some centres undefined)	n	n	n	n	n	n
COc1cc(NS(=O)(=O)c2ccc3c(c2)C(C)(C)C(=O)N3C)cc(OC)c1	n	n	n	n	n	n
COc1ccc(CCNc2ncnc3sccc23)cc1OC	n	n	40.3	47.9	n	n
COc1ccc(CN2CCC(Cc3ccccc3)CC2)cc1OC	n	n	n	n	n	n
Cc1ccc[n+](CC(=O)Nc2cc(C(F)(F)F)ccc2Cl)c1	n	n	n	n	n	n
COc1ccc(NC(=O)COc2ccccc2)cc1Cl	n	n	n	n	n	n
Cc1ccc2c(NCc3ccco3)nc(NC(C)C)nc2c1	n	n	n	n	n	n
COCCNCC(=O)N1c2ccccc2Sc2ccccc21	n	n	30.9	56.6	n	n
CNc1snc(C)c1C(=O)OC(C)C(=O)Nc1ccc(F)cc1 (centres undefined)	n	n	n	n	n	n
COc1cccc(-c2ccc(NC(=O)C3CCCN(Cc4nccn4C)C3)cc2)c1 (centres undefined)	n	n	n	n	n	n
CCN(CC)C1=NC=CC(c2ccccc2)=CC1C (centres undefined)	n	n	39.1	n	n	n
Cc1ccc(C(=O)N2CCN(c3ccc(NC(=O)COc4ccccc4C)cc3)CC2)cc1	n	n	n	n	n	n
CC1(C(=O)NS(=O)(=O)c2cccc(OC(F)F)c2)CCN1C(=O)C/C=C/c1ccccc1 (centres undefined)	n	n	n	n	n	n
COc1ccc(/C=C/C(=O)O)cc1S(=O)(=O)NCc1ccco1	n	n	n	n	n	25
